CHO-K1 Ca antag: counter-screen for M1 antagonists: effect in parental CHO-K1 cells; AID 602250; inhibition, % at 3 µM; ATP-induced calcium, Fluo-8 fluorescence; 360,000 tested, 0.6% active;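 active means inhibition above a per-plate cutoff, the plate's mean sample inhibition plus 3 SD, cut at about 24% in these data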
OX1R antag-1: OX1R (human) antagonism; OX1R-expressing cells, FRET antagonist read-out; inhibition, % at 6.6 µM; 330,000 tested, 1.8% active; in the data active means inhibition mostly above about 38%, no sharp cut-off; inactive means mostly below about 40%
Target sequence (O43613 whole entry, looked up): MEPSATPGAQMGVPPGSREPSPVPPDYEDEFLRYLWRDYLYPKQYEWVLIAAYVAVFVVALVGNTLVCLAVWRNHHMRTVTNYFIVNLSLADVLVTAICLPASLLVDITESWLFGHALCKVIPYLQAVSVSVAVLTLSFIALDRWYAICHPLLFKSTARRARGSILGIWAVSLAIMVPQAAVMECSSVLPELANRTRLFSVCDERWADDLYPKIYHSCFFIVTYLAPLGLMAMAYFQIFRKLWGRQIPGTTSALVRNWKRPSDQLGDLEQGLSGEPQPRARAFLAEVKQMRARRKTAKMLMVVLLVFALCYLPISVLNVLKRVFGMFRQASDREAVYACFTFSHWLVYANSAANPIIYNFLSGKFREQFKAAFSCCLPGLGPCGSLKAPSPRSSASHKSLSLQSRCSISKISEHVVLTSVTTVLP
CHO parental Ca: signal in parental CHO cells, OX1R antagonist counter-screen; inhibition, % at 5.6 µM; parental CHO-K1, ATP-induced calcium, Fluo-8 fluorescence; 330,000 tested, 0.63% active;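 active means inhibition above that plate's mean sample inhibition plus 3 SD, cut at about 26% in these data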
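Assay system: untransfected parental CHO cell line. Also added: ATP agonist challenge. Dosing: one dose, 5.6 µM nominal. Measured by: Fluo-8 fluorescence. Read-out: % inhibition. Benchmarks: ATP wells versus no-ATP DMSO wells. Repeats: no replicates.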
CHO-K1 Ca PAM: nonselective activator or artifact in parental CHO-K1 calcium assay; ATP EC20, Fluo-8 calcium fluorescence; 0% at ATP EC20, 100% at ATP max; activation, % at 3 µM; 360,000 tested, 0.02% active;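 active means activation above the run cutoff, the mean activation of all test compounds plus 3 SD, cut at about 40% in these data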;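 further: peak over basal fluorescence ratio in a 140 s read after ATP addition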
CHO-K1 Ca ag: counter-screen for M1 agonists: effect in parental CHO-K1 cells; activation, % at 3 µM; AID 602248; 360,000 tested, 0.48% active; Fluo-8 calcium fluorescence; scaled to maximal ATP response, vehicle zero; in the data active means activation above about 15%;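 further: untransfected CHO-K1 host cells lacking M1 receptor as counterscreen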
OX1R antag-2: human HCRTR1 antagonism; CHO/OX1R cells, Fluo-8 calcium fluorescence, orexin A; inhibition, % at 5 µM; 330,000 tested, 0.43% active; O43613;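 active means inhibition above its plate's threshold, mean inhibition of all tested compounds on the plate plus 3 SD, cut at about 37% in these data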
Hits are given with their value; – = inactive; · = no result shown. An excerpt weighted towards active compounds, which were near 2.9% of everything screened.

SMILES	CHO-K1 Ca antag	OX1R antag-1	CHO parental Ca	CHO-K1 Ca PAM	CHO-K1 Ca ag	OX1R antag-2
Oc1ccc(C23CCCC2C2(CCCC2)c2ccc(O)cc2O3)c(O)c1 (centres undefined)	–	–	75.1	–	23.6	110.2
CCC(c1nnnn1Cc1ccc(OC)cc1)N1CCN(c2ccc(OC)cc2)CC1 (centres undefined)	25	–	–	–	–	–
Cc1ccc(NC(=O)CCl)cc1S(=O)(=O)N1CCCCCC1	–	–	–	–	–	–
Cc1nc2c(-c3ccc(Cl)cc3)cnn2c(N)c1-c1ccc(F)cc1	–	–	–	–	–	–
O=C(c1ccccc1NS(=O)(=O)c1ccc(F)cc1F)N1CCCCC1	–	–	–	–	–	–
CCn1c(SCC(=O)Nc2ccc(N3CCOCC3)cc2)nnc1-c1ccco1	–	–	–	–	–	–
O=C(N/N=C/c1ccc([N+](=O)[O-])cc1)c1[nH]ncc1Br	–	58.1	–	–	–	–
N#C/C(=N\Nc1ccc(Cl)cc1)C(=O)c1ccsc1	23.8	–	–	–	–	–
COc1ccc(C(CNC(=O)c2cc(S(=O)(=O)NCc3ccccc3)ccc2C)N2CCOCC2)cc1 (centres undefined)	27.6	–	–	–	–	–
CCC(=O)NNC(=O)Cc1c(C)n(C(=O)c2ccc(Cl)cc2)c2ccc(OC)cc12	–	–	–	–	–	–
COc1ccccc1C(=O)Nc1ccc2c(c1)nc1n2CCN(C2CCCCC2)C1	–	–	–	–	–	–
CCCOC1CCCN(Cc2nc(-c3cnccn3)no2)C1 (centres undefined)	–	–	–	–	–	–
O=C(NCCc1ccc(F)cc1)C(=O)NCC1CCCN1S(=O)(=O)c1cccs1 (centres undefined)	–	69	–	–	–	–
Nc1cc(=O)[nH]c(SCC(=O)NNC(=O)Cc2ccccc2)n1	–	–	–	–	–	–
O=C1c2cccnc2C(=O)N1Cc1ccc(S(=O)(=O)N2CCN(c3ccccc3)CC2)cc1	–	–	–	–	–	–
C=CCOc1ccc(C2/C(=C(\O)c3ccc4c(c3)OCCO4)C(=O)C(=O)N2CCCN2CCOCC2)cc1 (centres undefined)	–	–	–	–	–	–
CS(=O)(=O)c1ccc(Sc2nc3ccccc3[nH]2)c([N+](=O)[O-])c1	–	44	–	–	–	–
O=S(=O)(c1ccccc1Br)N(Cc1ccccc1)CC(O)COCc1ccccc1 (centres undefined)	–	36	–	–	–	–
Cc1ccc(C(=O)OCc2nnc(-c3ccccc3)o2)s1	–	–	–	–	–	–
COc1cc(/C=C/C(=O)c2ccc3c(c2)OCCO3)cc(Br)c1OCC(=O)N(C)C	–	–	–	–	–	–
COc1cccc(-c2nn(C)c3sc(C(=O)NCc4ccc5c(c4)OCO5)cc23)c1	–	–	–	–	–	–
COc1ccccc1-c1noc(Cn2cc(S(=O)(=O)N3CCCC3)ccc2=O)n1	–	–	–	–	–	–
CC1=CCC(C(=O)N/N=C/c2cccs2)C(c2ccc(F)cc2)C1 (centres undefined)	–	–	–	47.8	–	–
O=C(Nc1ccccc1)c1nc[nH]c1C(=O)NCCNC(=O)c1[nH]cnc1C(=O)Nc1ccccc1	–	65.3	–	–	–	–
COc1cc2sc3ccc(-c4ccc5[nH]ccc5c4)cc3c(=O)c2cc1OC	–	–	–	–	–	–
CC(=O)NCCC(=O)NCC1(N(C)Cc2ccccc2)Cc2ccccc2C1	–	·	·	–	16	·
C#CCn1cc(/C=N/NC(=O)c2cc3ccccc3o2)c2ccccc21	–	72	–	–	–	–
CCOc1ncccc1C(=O)Nc1ccc2nc(C)sc2c1	–	76	–	–	–	–
COc1ccc(N2C(=O)CC(Nc3ccc(N4CCOCC4)cc3)C2=O)c(OC)c1 (centres undefined)	–	–	–	–	–	–
COC(=O)c1ccc(CNC(=O)c2ccc(S(=O)(=O)N3CCCC(C)C3)cc2)cc1 (centres undefined)	–	–	–	–	–	–

Assay outcomes deposited in PubChem by The Scripps Research Institute Molecular Screening Center.
